Results taken from BindingDB's records for doi:10.1021/jm960652r (Genentech, 1997).
pIC50: −log10 of the molar value.

Experiments:
[1] = target: T1, Integrin alpha-IIb/beta-3 (Homo sapiens, UniProt P08514+P05106); assay: Inhibition of thrombin-induced platelet aggregation assay at 20 uM
[2] = target: T1, Integrin alpha-IIb/beta-3; assay: Inhibition of 17.5 uM ADP-induced platelet aggregation of human platelet-rich plasma
Outline: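 Aggregation of human platelets in platelet-rich plasma. Values are the average of at least 3 determinations.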

T1 sequence (P05106 27-788 limits assumed): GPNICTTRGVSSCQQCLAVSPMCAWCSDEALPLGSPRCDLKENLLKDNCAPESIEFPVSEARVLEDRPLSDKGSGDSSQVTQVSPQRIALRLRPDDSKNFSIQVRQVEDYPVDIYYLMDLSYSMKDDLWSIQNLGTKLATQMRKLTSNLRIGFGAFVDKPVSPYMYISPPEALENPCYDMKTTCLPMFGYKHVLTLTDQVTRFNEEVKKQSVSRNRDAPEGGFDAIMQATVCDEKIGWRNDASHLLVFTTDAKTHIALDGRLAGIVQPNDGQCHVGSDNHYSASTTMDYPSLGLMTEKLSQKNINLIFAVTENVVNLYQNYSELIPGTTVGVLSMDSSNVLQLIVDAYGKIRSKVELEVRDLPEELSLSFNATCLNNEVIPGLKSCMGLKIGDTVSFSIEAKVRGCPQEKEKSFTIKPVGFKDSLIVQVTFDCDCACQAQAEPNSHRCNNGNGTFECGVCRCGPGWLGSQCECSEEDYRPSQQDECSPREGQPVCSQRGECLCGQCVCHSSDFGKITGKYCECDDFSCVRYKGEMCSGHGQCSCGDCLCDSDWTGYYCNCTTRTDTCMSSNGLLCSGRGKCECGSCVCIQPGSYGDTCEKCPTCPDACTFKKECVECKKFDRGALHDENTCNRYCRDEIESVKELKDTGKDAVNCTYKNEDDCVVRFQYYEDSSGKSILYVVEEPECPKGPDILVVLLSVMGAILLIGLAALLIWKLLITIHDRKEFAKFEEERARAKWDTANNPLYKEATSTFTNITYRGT
T1 sequence (P08514 32-887 limits assumed): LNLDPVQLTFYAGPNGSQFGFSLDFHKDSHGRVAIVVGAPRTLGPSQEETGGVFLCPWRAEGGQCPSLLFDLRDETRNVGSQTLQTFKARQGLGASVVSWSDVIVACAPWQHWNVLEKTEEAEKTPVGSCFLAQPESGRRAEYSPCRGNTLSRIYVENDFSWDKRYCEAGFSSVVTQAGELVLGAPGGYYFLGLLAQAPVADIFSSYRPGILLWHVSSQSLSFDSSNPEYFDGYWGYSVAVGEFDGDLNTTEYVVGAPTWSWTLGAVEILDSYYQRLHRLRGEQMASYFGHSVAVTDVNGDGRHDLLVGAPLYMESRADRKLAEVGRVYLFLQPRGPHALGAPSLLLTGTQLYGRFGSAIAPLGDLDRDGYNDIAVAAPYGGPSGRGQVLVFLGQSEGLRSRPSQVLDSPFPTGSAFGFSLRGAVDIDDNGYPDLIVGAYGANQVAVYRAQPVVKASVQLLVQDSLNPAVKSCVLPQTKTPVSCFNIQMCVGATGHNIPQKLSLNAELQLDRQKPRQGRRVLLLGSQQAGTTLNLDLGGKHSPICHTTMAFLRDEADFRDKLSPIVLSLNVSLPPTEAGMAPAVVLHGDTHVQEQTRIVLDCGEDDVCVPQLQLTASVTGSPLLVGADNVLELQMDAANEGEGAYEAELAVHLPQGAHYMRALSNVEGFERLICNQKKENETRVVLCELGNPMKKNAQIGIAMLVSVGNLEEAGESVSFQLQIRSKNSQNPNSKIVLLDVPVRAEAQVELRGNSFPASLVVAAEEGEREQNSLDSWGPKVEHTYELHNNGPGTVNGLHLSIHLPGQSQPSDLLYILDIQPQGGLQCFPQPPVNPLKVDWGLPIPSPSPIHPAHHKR
T1 sequence (P08514 891-1039 limits assumed): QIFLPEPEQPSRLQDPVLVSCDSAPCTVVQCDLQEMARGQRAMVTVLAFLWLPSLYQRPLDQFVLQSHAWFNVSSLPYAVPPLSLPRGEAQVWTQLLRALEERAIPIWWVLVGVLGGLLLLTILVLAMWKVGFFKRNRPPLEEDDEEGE

Compound | pIC50 [1] | pIC50 [2]
CN1C(=O)CN(CCC(=O)O)C(=O)c2cc(C#Cc3ccc(C(=N)N)cc3)ccc21 [3-[7-(4-Carbamimidoyl-phenylethynyl)-1-methyl-2,5-dioxo-1,2,3,5-tetrahydro-benzo[e][1,4]diazepin-4-yl]-propionic acid(G6249)] | 6.67 | 
C[C@H](CC(=O)O)N1CC(=O)N(C(C)(C)C)c2c(Cl)cc(C#Cc3ccc(C(=N)N)cc3)cc2C1=O [(R)-3-[1-tert-Butyl-7-(4-carbamimidoyl-phenylethynyl)-9-chloro-2,5-dioxo-1,2,3,5-tetrahydro-benzo[e][1,4]diazepin-4-yl]-butyric acid] |  | 5.89
C[C@H](CC(=O)O)N1CC(=O)N(C)c2ccc(C#Cc3ccc(C(=N)N)cc3)cc2C1=O [(R)-3-[7-(4-Carbamimidoyl-phenylethynyl)-1-methyl-2,5-dioxo-1,2,3,5-tetrahydro-benzo[e][1,4]diazepin-4-yl]-butyric acid] |  | 6.09
C[C@@H](CC(=O)O)N1CC(=O)N(C(C)(C)C)c2ccc(C#Cc3ccc(C(=N)N)cc3)cc2C1=O [(S)-3-[1-tert-Butyl-7-(4-carbamimidoyl-phenylethynyl)-2,5-dioxo-1,2,3,5-tetrahydro-benzo[e][1,4]diazepin-4-yl]-butyric acid] |  | 7.04
C[C@@H](CC(=O)O)N1CC(=O)N(C(C)(C)C)c2c(Cl)cc(C#Cc3ccc(C(=N)N)cc3)cc2C1=O [(S)-3-[1-tert-Butyl-7-(4-carbamimidoyl-phenylethynyl)-9-chloro-2,5-dioxo-1,2,3,5-tetrahydro-benzo[e][1,4]diazepin-4-yl]-butyric acid] | 7.22 | 7.47
C[C@@H](CC(=O)O)N1CC(=O)N(C)c2ccc(C#Cc3ccc(C(=N)N)cc3)cc2C1=O [(S)-3-[7-(4-Carbamimidoyl-phenylethynyl)-1-methyl-2,5-dioxo-1,2,3,5-tetrahydro-benzo[e][1,4]diazepin-4-yl]-butyric acid] | 6.86 | 7.11
C[C@@H](CC(=O)O)N1CC(=O)N(C)c2c(Cl)cc(C#Cc3ccc(C(=N)N)cc3)cc2C1=O [(S)-3-[7-(4-Carbamimidoyl-phenylethynyl)-9-chloro-1-methyl-2,5-dioxo-1,2,3,5-tetrahydro-benzo[e][1,4]diazepin-4-yl]-butyric acid] | 6.50 | 6.80
